Columns and labels:
[1] = tested on: Human immunodeficiency virus; assay: Antiviral activity against HIV 3B in MT4 cells assessed as inhibition of replication after 3 days in presence of 10% fetal bovine serum; type: functional; settings: Human immunodeficiency virus 1, 3B, MT4, 72 h; read-out: CIC95
How it was run: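 MT4 cells infected overnight with wild-type H9IIIB virus (moi 0.01) without compound, washed, then cultured 3 days across a compound concentration range in 10% FBS. Replication read as p24 in culture supernatants. CIC95 = lowest concentration inhibiting replication by ≥95%.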

[2] = Inhibition of HIV NL43 recombinant reverse transcriptase by scintillation proximity assay; set-up: species or system Human immunodeficiency virus
How it was run: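 Purified recombinant wild-type RT (NL_43) polymerase activity measured as 3H-dNTP incorporation, using a 500 nt heteropolymeric RNA template with biotinylated DNA primer. Read by scintillation proximity assay.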

[3] = target: Human immunodeficiency virus type 1 reverse transcriptase (Human immunodeficiency virus 1, UniProt Q72547, Y181C); assay: Inhibition of HIV HXB2 recombinant reverse transcriptase Y181C mutant by scintillation proximity assay
[4] = target: Human immunodeficiency virus type 1 reverse transcriptase (Human immunodeficiency virus 1, UniProt Q72547, K103N); assay: Inhibition of HIV NL43 recombinant reverse transcriptase K103N mutant by scintillation proximity assay

Row | Structure (SMILES) | IC95 [1] [nM] | IC50 [2] [nM] | IC50 [3] [nM] | IC50 [4] [nM]
1 | O=C(NCc1c(F)cccc1Cl)c1[nH]c2ccc(Br)cc2c1S(=O)(=O)N1CCCC1 | 25 | 3.8 | 16 | 20
2 | O=C(NCc1ccccc1O)c1[nH]c2ccc(Br)cc2c1S(=O)(=O)N1CCCC1 | 23 | 2.4 | 9.4 | 31
3 | O=C(NCc1ccn[nH]1)c1[nH]c2ccc(Br)cc2c1S(=O)(=O)N1CCCC1 | < 7.8 | 2.5 | 829 | 260
4 | O=C(NCc1ccncc1)c1[nH]c2ccc(Br)cc2c1S(=O)(=O)N1CCCC1 | < 7.8 | 14 | 6.3 | 170
5 | O=C(NCc1cncs1)c1[nH]c2ccc(Br)cc2c1S(=O)(=O)N1CCCC1 | 16 | 6.2 | 6 | 93
6 | Cc1cnc(-c2[nH]c3ccc(Br)cc3c2S(=O)(=O)N2CCCC2)[nH]1 | < 7.8 | 3.1 | 25 | 42
7 | CCC(O)c1cnc(-c2[nH]c3ccc(Br)cc3c2S(=O)(=O)N2CCCC2)[nH]1 (centres undefined) | 50 | 8.8 | 2600 | 62
8 | N#Cc1ccc2[nH]c(C(N)=O)c(S(=O)(=O)N3CCCC3)c2c1 | 16 | 9.1 | > 10000 | 2300
9 | NC(=O)c1[nH]c2ccc(-c3cccnc3)cc2c1S(=O)(=O)N1CCCC1 | 310 | 2200 |  | 
10 | CCC(OC)c1cnc(-c2[nH]c3ccc(Br)cc3c2S(=O)(=O)N2CCCC2)[nH]1 (centres undefined) | 100 | 16 | 240 | 110
11 | O=S(=O)(c1c(-c2ncc(-c3ccccc3)[nH]2)[nH]c2ccc(Br)cc12)N1CCCC1 | 67 | 11 | > 9100 | 150
12 | O=S(=O)(c1c(-c2nc3ccccc3[nH]2)[nH]c2ccc(Br)cc12)N1CCCC1 | 78 | 6.9 | 38 | 280
13 | COc1ccc2nc(-c3[nH]c4ccc(Br)cc4c3S(=O)(=O)N3CCCC3)[nH]c2c1 | 400 | 45 | 5100 | 150
14 | O=S(=O)(c1c(-c2nc3ccc(F)cc3[nH]2)[nH]c2ccc(Br)cc12)N1CCCC1 | 280 | 15 | 5300 | 220
15 | Cc1cnc(-c2[nH]c3ccc(Cl)cc3c2S(=O)(=O)c2ccccc2)[nH]1 | 12 | 5 |  | 
16 | NC(=O)c1[nH]c2ccc(Br)cc2c1S(=O)(=O)NC1CCCCC1 | 125 | 14 |  | 
17 | NC(=O)c1[nH]c2ccc(Br)cc2c1S(=O)(=O)N1CCCC1 | < 7.8 |  | 120 | 10000

Row | Structure (SMILES) | IC95 [1] [nM] | IC50 [2] [nM] | IC50 [3] [nM] | IC50 [4] [nM]
18 | NC(=O)c1[nH]c2ccc(Br)cc2c1S(=O)(=O)N1CCCCC1 | 16 | 5.7 |  | 
19 | NC(=O)c1[nH]c2ccc(C3CC3)cc2c1S(=O)(=O)N1CCCC1 | 160 | 940 |  | 
20 | NC(=O)c1[nH]c2ccc(Br)cc2c1S(=O)(=O)N1CCC(F)(F)CC1 | 410 | 4.5 |  | 
21 | CCCNS(=O)(=O)c1c(C(N)=O)[nH]c2ccc(Br)cc12 | 160 | 19 |  | 
22 | NC(=O)c1[nH]c2ccc(Br)cc2c1S(=O)(=O)NC1CCCC1 | 125 | 18 |  | 
23 | O=C(NCCO)c1[nH]c2ccc(Br)cc2c1S(=O)(=O)N1CCCC1 | 625 | 15 | 6.9 | 2800
24 | O=S(=O)(c1c(-c2nc3cccnc3[nH]2)[nH]c2ccc(Br)cc12)N1CCCC1 | 82 | 40 | 5000 | 370
25 | NC(=O)c1[nH]c2ccc(Br)cc2c1S(=O)(=O)NC1CCC1 | 125 | 0.5 |  | 
26 | O=S(=O)(c1c(-c2nc3cccc(O)c3[nH]2)[nH]c2ccc(Br)cc12)N1CCCC1 | 82 | 10 | 810 | 48
27 | NC(=O)c1[nH]c2ccc(C#CC3CC3)cc2c1S(=O)(=O)N1CCCC1 | 630 | 430 |  | 
28 | NC(=O)c1[nH]c2ccc(Cc3ccc(Cl)cn3)cc2c1S(=O)(=O)N1CCCC1 |  | 59 | > 10000 | 8200
29 | NC(=O)c1[nH]c2ccc(Br)cc2c1S(=O)(=O)NC1CCC(F)(F)C1 (centres undefined) | 140 | 0.2 |  | 
30 | NC(=O)c1[nH]c2ccc(Cl)cc2c1S(=O)(=O)N1CCCC1 | < 7.8 | 3.9 | 48 | 1960
31 | O=C(NCc1nccs1)c1[nH]c2ccc(Br)cc2c1S(=O)(=O)N1CCCC1 | < 7.8 | 2.8 | 200 | 280
32 | O=C(NCc1ccnc2ccccc12)c1[nH]c2ccc(Br)cc2c1S(=O)(=O)N1CCCC1 | 82 | 3.1 | 63 | 25
33 | NC(=O)c1[nH]c2ccc(-c3ccccc3)cc2c1S(=O)(=O)N1CCCC1 | 1300 | 550 |  | 
34 | NC(=O)c1[nH]c2ccc(Cl)cc2c1S(=O)(=O)c1ccccc1 [L-737126] |  | 3 | 71 | 116

From ChEMBL document CHEMBL1140821, “Novel indole-3-sulfonamides as potent HIV non-nucleoside reverse transcriptase inhibitors (NNRTIs)” (Bioorg Med Chem Lett, 2008)
